Activity calls are given as the source filed them. The calls are words filed in the database; no cut-off is given here.
Experiments:
Enterococcus faecium = assay: Antimicrobial activity against Enterococcus faecium assessed as inhibition of microbial growth at 45 uM after 24 hrs; format: functional, organism-based
Outline: (§1)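 Broth microdilution single-concentration read: overnight cultures diluted 1:1000, compound in DMF (≤2.0%) added, 37°C for 24 h, growth inhibition scored visually by lack of turbidity; triplicate. Gram-positives grown in TSB, Gram-negatives in LB.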

Staphylococcus aureus [1] = assay: Antimicrobial activity against Staphylococcus aureus assessed as inhibition of microbial growth at 45 uM after 24 hrs; format: functional, organism-based; outline: as §1
Klebsiella pneumoniae [2] = assay: Antimicrobial activity against Klebsiella pneumoniae assessed as inhibition of microbial growth at 45 uM after 24 hrs; format: functional, organism-based; outline: as §1
Acinetobacter baumannii [3] = assay: Antimicrobial activity against Acinetobacter baumannii assessed as inhibition of microbial growth at 45 uM after 24 hrs; format: functional, organism-based; outline: as §1
Pseudomonas aeruginosa = assay: Antimicrobial activity against Pseudomonas aeruginosa assessed as inhibition of microbial growth at 45 uM after 24 hrs; format: functional, organism-based; outline: as §1
Enterobacter cloacae [4] = assay: Antimicrobial activity against Enterobacter cloacae assessed as inhibition of microbial growth at 45 uM after 24 hrs; format: functional, organism-based; outline: as §1
Staphylococcus aureus [5] = assay: Ratio of MIC for Staphylococcus aureus measured after 8 cycle passage to MIC for wild type Staphylococcus aureus; format: functional
Klebsiella pneumoniae [6] = assay: Ratio of MIC for Klebsiella pneumoniae measured after 8 cycle passage to MIC for wild type Klebsiella pneumoniae; format: functional
Acinetobacter baumannii [7] = assay: Ratio of MIC for Acinetobacter baumannii measured after 8 cycle passage to MIC for wild type Acinetobacter baumannii; format: functional
Enterobacter cloacae [8] = assay: Ratio of MIC for Enterobacter cloacae measured after 8 cycle passage to MIC for wild type Enterobacter cloacae; format: functional

Row | Structure (SMILES) | growth inhibition (GI) (Enterococcus faecium) | growth inhibition (GI) (Staphylococcus aureus [1]) | growth inhibition (GI) (Klebsiella pneumoniae [2]) | growth inhibition (GI) (Acinetobacter baumannii [3]) | growth inhibition (GI) (Pseudomonas aeruginosa) | growth inhibition (GI) (Enterobacter cloacae [4]) | Ratio (Staphylococcus aureus [5]) | Ratio (Klebsiella pneumoniae [6]) | Ratio (Acinetobacter baumannii [7]) | Ratio (Enterobacter cloacae [8])
1 | N=C1NC[C@H](CCCCN2C[C@@H](Cc3cccc4ccccc34)N(CCc3ccc(-c4ccccc4)cc3)C2=N)N1CCCCC1CCCCC1 | Active | Active | Active | Active | Active | Active |  |  |  | 
2 | CCCCCCCN1C(=N)N(CCCC[C@H]2CNC(=N)N2CCC23CC4CC(CC(C4)C2)C3)C[C@H]1Cc1cccc2ccccc12 | Active | Active | Active | Active | Active | Active |  |  |  | 
3 | CN[C@H](CC(C)C)C(=O)N[C@H]1C(=O)N[C@@H](CC(N)=O)C(=O)N[C@H]2C(=O)N[C@H]3C(=O)N[C@H](C(=O)N[C@H](C(=O)O)c4cc(O)cc(O)c4-c4cc3ccc4O)[C@H](O)c3ccc(c(Cl)c3)Oc3cc2cc(c3O[C@@H]2O[C@H](CO)[C@@H](O)[C@H](O)[C@H]2O[C@H]2C[C@](C)(N)[C@H](O)[C@H](C)O2)Oc2ccc(cc2Cl)[C@H]1O [VANCOMYCIN] |  |  |  |  |  |  | 128 | <=128 | <=128 | <=128
4 | CCCCCCCN1C(=N)N(CCCC[C@H]2CNC(=N)N2CCCCC2CCCCC2)C[C@H]1Cc1cccc2ccccc12 | Active | Active | Active | Active | Active | Active |  |  |  | 
5 | N=C1NC[C@H](CCCCN2C[C@@H](Cc3cccc4ccccc34)N(CCCCC3CCCCC3)C2=N)N1CCc1cccc(C(F)(F)F)c1 | Active | Active | Active | Active | Active | Active |  |  |  | 
6 | N=C1NC[C@H](CCCCN2C[C@H](CC3CCCCC3)N(CCc3ccc(-c4ccccc4)cc3)C2=N)N1CCC12CC3CC(CC(C3)C1)C2 | Active | Active | Active | Active | Active | Active |  |  |  | 
7 | CCCCCCCN1C(=N)N(CCCC[C@H]2CNC(=N)N2CCCCC2CCCCC2)C[C@@H]1CCCC | Active | Active | Active | Active | Active | Active |  |  |  | 
8 | CCCC[C@H]1CN(CCCC[C@H]2CNC(=N)N2CCCCC2CCCCC2)C(=N)N1CCCCC1CCCCC1 | Active | Active | Active | Active | Active | Active |  |  |  | 
9 | CCCC[C@H]1CN(CCCC[C@H]2CNC(=N)N2CCC23CC4CC(CC(C4)C2)C3)C(=N)N1CCCCC1CCCCC1 | Active | Active | Active | Active | Active | Active |  |  |  | 
10 | N=C1NC[C@H](CCCCN2C[C@@H](Cc3cccc4ccccc34)N(CCc3ccc(-c4ccccc4)cc3)C2=N)N1CCC12CC3CC(CC(C3)C1)C2 | inactive | inactive | inactive | inactive | inactive | inactive |  |  |  | 
11 | CCCCCCCN1C(=N)N(CCCC[C@H]2CNC(=N)N2CCc2cccc(C(F)(F)F)c2)C[C@H]1Cc1cccc2ccccc12 | Active | Active | Active | Active | Active | Active |  |  |  | 
